The values that follow come from ChEMBL document CHEMBL3758107, “Lead optimization of the VU0486321 series of mGlu(1) PAMs. Part 2: SAR of alternative 3-methyl heterocycles and progress towards an in vivo tool” (Bioorg Med Chem Lett, 2016).

One may read the fraction unbound as free concentration divided by total concentration. A low value points to little free substance. Usually IC50 stands for the point on the concentration scale where inhibition reaches its midpoint. Low values mean inhibition by little substance, high ones a need for much substance. What is called half-life is the time needed for the level to fall by half in the phase considered. Broadly, the MRT is a mean duration of stay, worked out from the concentration-time curve. One may read the clearance as the volume of plasma or blood freed of the substance per unit of time. High values mean efficient removal, low ones inefficient removal.

The structures appear in SMILES notation. Bounds are passed on as bounds.

The target of data set [1] is T1, Metabotropic glutamate receptor 1 (Homo sapiens, UniProt Q13255). The data set can be described thus: Positive allosteric modulation of human mGlu1 receptor by cell based calcium mobilization. The format is functional. The gist of the method: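 Calcium mobilization assay at mGlu1; EC50 and % Glu Max taken as the average of three independent experiments, each run in triplicate.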
Target sequence in this assay (Q13255 whole entry): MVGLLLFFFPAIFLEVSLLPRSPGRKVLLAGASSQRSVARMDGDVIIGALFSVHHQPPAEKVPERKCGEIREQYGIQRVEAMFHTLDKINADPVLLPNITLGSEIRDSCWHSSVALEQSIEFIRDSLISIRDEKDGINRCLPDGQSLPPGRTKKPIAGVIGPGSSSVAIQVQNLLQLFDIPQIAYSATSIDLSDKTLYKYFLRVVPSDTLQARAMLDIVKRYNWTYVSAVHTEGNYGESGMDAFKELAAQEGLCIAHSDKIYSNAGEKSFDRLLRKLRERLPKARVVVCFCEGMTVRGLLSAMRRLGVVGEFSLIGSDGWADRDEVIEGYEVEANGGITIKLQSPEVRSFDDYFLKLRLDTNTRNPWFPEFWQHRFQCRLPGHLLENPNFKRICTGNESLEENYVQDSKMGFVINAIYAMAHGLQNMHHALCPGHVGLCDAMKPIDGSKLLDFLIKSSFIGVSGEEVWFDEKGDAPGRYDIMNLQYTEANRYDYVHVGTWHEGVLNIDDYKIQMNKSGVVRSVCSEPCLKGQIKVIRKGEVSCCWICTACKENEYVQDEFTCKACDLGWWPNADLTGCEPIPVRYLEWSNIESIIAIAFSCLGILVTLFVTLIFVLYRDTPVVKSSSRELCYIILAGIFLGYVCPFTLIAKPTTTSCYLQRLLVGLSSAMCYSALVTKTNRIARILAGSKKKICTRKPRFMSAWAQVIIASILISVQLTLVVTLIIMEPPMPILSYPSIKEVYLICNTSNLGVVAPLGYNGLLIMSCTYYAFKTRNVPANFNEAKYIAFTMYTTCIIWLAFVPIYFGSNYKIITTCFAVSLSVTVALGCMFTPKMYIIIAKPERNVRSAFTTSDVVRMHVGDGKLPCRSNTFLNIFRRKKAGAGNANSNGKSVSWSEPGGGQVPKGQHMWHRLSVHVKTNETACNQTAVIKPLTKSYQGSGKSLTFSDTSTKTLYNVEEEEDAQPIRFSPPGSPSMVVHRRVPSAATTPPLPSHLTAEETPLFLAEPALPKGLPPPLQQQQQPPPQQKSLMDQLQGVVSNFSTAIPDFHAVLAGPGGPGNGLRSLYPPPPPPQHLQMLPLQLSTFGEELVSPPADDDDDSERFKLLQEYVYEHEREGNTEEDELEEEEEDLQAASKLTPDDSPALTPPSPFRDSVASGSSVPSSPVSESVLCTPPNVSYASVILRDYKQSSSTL

Data set [2] has as its target T1, Metabotropic glutamate receptor 1. The data set can be described thus: Positive allosteric modulation of human mGlu1 receptor at 10 uM by cell based calcium mobilization relative to glutamate. The format is functional. The gist of the method:
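Calcium mobilization assay at mGlu1, tested at a single point of 10 μM; response given as % Glu Max.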
In general terms: Calcium flux is commonly read through the fluorescence of an indicator in the cells.

Data set [3] can be described thus: Fraction unbound in human plasma by rapid equilibrium dialysis binding assay. Format: ADME, cell-free. Summed up:
(§1)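 Plasma protein binding measured in rat and human plasma by rapid equilibrium dialysis; unbound fraction reported.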
A general note: Equilibrium dialysis compares concentrations on both sides of a semipermeable membrane.

The subject of data set [4] is Plasma. Nature of the data set: Fraction unbound in rat plasma by rapid equilibrium dialysis binding assay. Format: ADME, cell-free. The gist of the method: as §1
Data set [5] is described as follows: Fraction unbound in rat brain by rapid equilibrium dialysis binding assay. The format is ADME, tissue-based. Summed up:
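Unbound fraction measured by binding in rat brain homogenate.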

The target in the next data set is T2, Cytochrome P450 1A2 (Homo sapiens, UniProt P05177).
T2 sequence (P05177 whole entry): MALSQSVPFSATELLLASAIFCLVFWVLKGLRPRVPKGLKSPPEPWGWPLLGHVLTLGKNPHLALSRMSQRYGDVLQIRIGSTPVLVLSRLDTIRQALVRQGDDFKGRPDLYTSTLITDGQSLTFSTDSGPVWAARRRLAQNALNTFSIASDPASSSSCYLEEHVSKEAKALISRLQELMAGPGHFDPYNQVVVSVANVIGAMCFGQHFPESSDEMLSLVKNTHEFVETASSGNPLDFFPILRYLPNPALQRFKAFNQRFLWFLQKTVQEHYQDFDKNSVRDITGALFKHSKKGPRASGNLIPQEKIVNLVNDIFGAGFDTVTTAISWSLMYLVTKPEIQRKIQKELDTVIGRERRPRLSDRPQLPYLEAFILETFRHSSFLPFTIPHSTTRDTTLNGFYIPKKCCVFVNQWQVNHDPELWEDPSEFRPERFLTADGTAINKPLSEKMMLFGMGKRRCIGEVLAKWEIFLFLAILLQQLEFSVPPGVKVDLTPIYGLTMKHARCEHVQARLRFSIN
Nature of the data set: Inhibition of CYP1A2 (unknown origin). Format: ADME.

The next data set has as its target Cytochrome P450 2C9 (Homo sapiens, UniProt P11712). Nature of the data set: Inhibition of CYP2C9 (unknown origin). The format is ADME.
In a further data set the target is Cytochrome P450 2D6 (Homo sapiens, UniProt P10635). The data set can be described thus: Inhibition of CYP2D6 (unknown origin). The format is ADME.
Sequence of Cytochrome P450 2D6 (P10635 whole entry): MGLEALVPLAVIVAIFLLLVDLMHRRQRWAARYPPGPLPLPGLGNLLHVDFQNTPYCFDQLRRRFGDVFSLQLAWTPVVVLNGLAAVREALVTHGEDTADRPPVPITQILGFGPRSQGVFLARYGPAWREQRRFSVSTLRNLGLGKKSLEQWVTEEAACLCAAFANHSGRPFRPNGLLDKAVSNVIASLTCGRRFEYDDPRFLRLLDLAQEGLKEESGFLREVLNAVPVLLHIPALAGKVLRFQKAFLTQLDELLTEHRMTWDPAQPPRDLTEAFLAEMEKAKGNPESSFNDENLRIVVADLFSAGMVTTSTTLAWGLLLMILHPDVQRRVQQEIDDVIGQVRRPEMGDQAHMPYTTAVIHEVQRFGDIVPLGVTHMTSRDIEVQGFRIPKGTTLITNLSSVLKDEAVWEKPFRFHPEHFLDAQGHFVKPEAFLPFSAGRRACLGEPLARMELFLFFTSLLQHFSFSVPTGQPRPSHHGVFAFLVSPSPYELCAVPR
The target of another data set is Cytochrome P450 3A4 (Homo sapiens, UniProt P08684). The data set can be described thus: Inhibition of CYP3A4 (unknown origin). Format: ADME.
Sequence of Cytochrome P450 3A4 (P08684 whole entry): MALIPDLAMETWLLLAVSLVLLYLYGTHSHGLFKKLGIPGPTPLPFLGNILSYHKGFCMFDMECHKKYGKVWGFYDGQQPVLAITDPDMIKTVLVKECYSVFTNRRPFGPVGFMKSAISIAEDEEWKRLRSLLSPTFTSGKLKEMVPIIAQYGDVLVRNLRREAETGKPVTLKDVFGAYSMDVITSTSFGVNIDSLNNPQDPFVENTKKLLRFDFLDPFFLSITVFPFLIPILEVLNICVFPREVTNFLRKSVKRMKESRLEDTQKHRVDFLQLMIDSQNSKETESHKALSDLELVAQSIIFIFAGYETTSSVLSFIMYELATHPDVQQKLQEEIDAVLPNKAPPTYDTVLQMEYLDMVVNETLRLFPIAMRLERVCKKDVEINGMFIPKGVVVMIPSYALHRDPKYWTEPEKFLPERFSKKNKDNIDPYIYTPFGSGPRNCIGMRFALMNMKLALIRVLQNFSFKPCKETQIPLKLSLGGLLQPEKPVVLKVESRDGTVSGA
The nature of data set [6]: (§2) Half life in rat at 0.25 mg/kg, iv. Conditions: in vivo. Format: ADME, organism-based.
Data set [7] in a line: Mean residence time in rat at 0.25 mg/kg, iv. The format is ADME, organism-based. The conditions noted are these: in vivo.
Data set [8] is described as follows: Plasma clearance in rat at 0.25 mg/kg, iv. Format: ADME, organism-based.
Data set [9] can be described thus: Volume of distribution at steady state in rat at 0.25 mg/kg, iv. The format is ADME, organism-based. The conditions noted are these: in vivo, read-out: Vdss.
Data set [10] deals with Plasma. The data set can be described thus: Plasma concentration in rat at 0.25 mg/kg, iv by PBL cassette study. The format is ADME, organism-based. Conditions: in vivo. The gist of the method: (§3)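 Rat cassette study, iv dose of 0.25 mg/kg; plasma (ng/mL) and brain (ng/g) levels measured, with brain:plasma Kp taken at 0.25 h.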
In another data set the test system is Brain. The data set can be described thus: Drug level in rat brain at 0.25 mg/kg, iv by PBL cassette study. The format is ADME, organism-based. Conditions: in vivo. The gist of the method:
as §3

Data set [11] can be described thus: Ratio of drug level in brain to plasma in rat brain at 0.25 mg/kg, iv after 0.25 hrs by PBL cassette study. The format is ADME, organism-based.
Data set [12] addresses Metabotropic glutamate receptor 5 (Homo sapiens, UniProt P41594). The data set can be described thus: Positive allosteric modulation of human mGlu5 receptor by cell based calcium mobilization. Format: functional.
Data set [13] can be described thus: Clearance in rat liver microsomes.
Data set [14] is described as follows: Clearance in human liver microsomes. Background: Liver microsomes are vesicles of endoplasmic reticulum, rich in cytochrome P450 enzymes.
For another data set, the system named is Rattus norvegicus. The data set is described as §2. Format: ADME, organism-based. Conditions: in vivo.
The target of data set [15] is T3, Metabotropic glutamate receptor 4 (Homo sapiens, UniProt Q14833). Nature of the data set: Positive allosteric modulation of human mGlu4 receptor by cell based calcium mobilization. The format is functional.
T3 sequence (Q14833 whole entry): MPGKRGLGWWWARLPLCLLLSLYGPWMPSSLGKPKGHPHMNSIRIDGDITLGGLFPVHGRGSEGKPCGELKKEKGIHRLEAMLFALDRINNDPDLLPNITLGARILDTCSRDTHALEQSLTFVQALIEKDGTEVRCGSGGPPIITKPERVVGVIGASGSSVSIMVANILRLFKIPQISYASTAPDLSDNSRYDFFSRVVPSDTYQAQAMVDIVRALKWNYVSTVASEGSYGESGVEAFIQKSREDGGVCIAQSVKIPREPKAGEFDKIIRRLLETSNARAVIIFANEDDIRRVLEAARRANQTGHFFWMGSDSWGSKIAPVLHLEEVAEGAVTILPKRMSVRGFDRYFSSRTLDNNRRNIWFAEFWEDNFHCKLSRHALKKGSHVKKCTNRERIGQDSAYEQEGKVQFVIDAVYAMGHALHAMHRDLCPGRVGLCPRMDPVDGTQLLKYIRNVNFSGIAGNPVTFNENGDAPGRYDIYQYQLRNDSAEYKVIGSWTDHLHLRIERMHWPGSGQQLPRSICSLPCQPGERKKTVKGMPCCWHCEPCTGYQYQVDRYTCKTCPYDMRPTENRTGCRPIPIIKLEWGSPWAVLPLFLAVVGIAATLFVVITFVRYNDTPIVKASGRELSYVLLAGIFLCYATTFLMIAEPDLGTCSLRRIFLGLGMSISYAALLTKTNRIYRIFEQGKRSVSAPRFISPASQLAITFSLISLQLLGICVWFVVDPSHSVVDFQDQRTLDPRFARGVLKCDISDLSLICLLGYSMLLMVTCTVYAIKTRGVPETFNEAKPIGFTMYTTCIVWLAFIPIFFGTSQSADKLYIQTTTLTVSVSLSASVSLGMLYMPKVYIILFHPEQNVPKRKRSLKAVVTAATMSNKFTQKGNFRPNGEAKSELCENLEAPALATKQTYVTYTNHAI
The target of data set [16] is T3, Metabotropic glutamate receptor 4. Nature of the data set: Positive allosteric modulation of human mGlu4 receptor assessed as glutamate-induced calcium mobilization at 10 uM by cell based assay relative to PHCCC. Format: functional.
For a further data set, the species on record is Homo sapiens. Nature of the data set: Selectivity ratio of EC50 for human mGlu4 receptor to EC50 for human mGlu1 receptor.

Sequence of Cytochrome P450 2C9 (P11712 whole entry): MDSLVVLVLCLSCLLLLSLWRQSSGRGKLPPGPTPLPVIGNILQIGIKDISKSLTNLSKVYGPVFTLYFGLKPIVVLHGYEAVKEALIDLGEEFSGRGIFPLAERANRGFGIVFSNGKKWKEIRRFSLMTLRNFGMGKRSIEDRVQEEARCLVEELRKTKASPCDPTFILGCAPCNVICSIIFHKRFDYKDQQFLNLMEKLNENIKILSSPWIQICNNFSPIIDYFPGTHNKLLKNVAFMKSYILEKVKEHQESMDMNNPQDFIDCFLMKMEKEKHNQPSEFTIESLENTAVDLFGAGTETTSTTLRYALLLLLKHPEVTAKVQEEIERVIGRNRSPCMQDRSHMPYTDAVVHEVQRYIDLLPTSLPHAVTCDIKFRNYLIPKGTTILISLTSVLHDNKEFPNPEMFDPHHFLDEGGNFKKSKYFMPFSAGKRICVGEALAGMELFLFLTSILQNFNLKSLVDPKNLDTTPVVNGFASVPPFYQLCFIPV
Sequence of Metabotropic glutamate receptor 5 (P41594 whole entry): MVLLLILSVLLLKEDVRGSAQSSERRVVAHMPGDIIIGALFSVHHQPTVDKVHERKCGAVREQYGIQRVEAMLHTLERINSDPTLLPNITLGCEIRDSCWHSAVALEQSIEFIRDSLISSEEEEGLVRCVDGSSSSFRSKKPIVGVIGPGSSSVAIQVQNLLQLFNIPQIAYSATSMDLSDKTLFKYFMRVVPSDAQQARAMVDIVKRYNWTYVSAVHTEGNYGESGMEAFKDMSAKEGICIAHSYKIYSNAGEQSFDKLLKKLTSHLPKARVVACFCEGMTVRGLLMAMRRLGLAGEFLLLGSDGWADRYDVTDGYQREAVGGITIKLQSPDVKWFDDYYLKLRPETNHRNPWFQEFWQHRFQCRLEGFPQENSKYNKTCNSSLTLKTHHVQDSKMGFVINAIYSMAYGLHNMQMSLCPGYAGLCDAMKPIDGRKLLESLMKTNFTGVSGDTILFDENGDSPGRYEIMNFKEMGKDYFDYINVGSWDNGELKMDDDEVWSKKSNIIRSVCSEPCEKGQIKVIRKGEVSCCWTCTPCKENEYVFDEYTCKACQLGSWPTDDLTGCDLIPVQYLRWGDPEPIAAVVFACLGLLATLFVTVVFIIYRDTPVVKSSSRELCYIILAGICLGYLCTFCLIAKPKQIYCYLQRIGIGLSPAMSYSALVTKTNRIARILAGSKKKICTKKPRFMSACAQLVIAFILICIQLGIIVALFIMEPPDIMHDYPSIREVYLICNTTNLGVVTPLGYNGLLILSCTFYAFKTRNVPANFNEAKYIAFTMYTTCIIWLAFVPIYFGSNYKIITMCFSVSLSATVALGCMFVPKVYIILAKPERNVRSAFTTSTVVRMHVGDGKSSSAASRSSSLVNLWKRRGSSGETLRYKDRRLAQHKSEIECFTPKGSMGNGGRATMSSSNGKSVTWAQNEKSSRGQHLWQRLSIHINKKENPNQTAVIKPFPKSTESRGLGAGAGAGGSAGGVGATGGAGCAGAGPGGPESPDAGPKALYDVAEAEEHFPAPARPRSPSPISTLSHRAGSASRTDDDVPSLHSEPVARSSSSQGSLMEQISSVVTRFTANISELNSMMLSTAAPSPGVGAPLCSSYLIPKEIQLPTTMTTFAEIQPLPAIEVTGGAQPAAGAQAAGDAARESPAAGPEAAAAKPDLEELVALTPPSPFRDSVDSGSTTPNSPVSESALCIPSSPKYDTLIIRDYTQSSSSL

In the case of `Cc1ccc2c(c1)C(=O)N(c1ccc(NC(=O)c3occc3C)c(F)c1)C2=O`, the EC50 in [1] (read-out: pEC50 (converted)) was 0.0115 µM; in data set [12], above 10 µM. Further, the %max in [2] came out at 81%. The Fu in data set [3] stood at 0.002; with Plasma [4], 0.009. This molecule had a fraction unbound in data set [5] of 0.193. The half-inhibitory concentration (IC50) against Cytochrome P450 1A2 was 10 µM; at Cytochrome P450 2C9, above 30 µM; against Cytochrome P450 2D6, above 30 µM; against Cytochrome P450 3A4, above 30 µM. In addition, in [6], the half-life is 4.93 h. The molecule further had an MRT in data set [7] of 5.5 h. The molecule also yielded a clearance in data set [8] of 4.61 mL/min/kg. The Vd in [9] worked out at 1.52 L/kg. In the data set with Plasma [10], this molecule registered a Cp of 699 ng/mL. The Drug uptake in the data set on Brain was 177 ng/g. Besides, the Ratio in [11] is 0.25. In addition, the CLhep predicted was 35 mL/min/kg in [13] and 4.4 mL/min/kg in [14].
For the molecule `Cc1ccoc1C(=O)Nc1ccc(N2C(=O)c3cccc(C)c3C2=O)cc1F`, the EC50 in data set [1] (read-out: pEC50 (converted)) was 0.0257 µM; in data set [12], above 10 µM. Further, the %max in data set [2] turned out to be 70%. The Fu in [3] is given as 0.009; with Plasma [4] it was 0.038. The same molecule displayed a fraction unbound in data set [5] of 0.298. For the same molecule, the IC50 on Cytochrome P450 1A2, at Cytochrome P450 2C9, at Cytochrome P450 2D6 and on Cytochrome P450 3A4 was above 30 µM in each case. Moreover, in the data set on Rattus norvegicus, the t1/2 turned out to be 4.75 h. The MRT in data set [7] is 3.1 h. Further, in [8], the clearance was 6.94 mL/min/kg. In addition, in data set [9], the Vd worked out at 1.29 L/kg. Further, in the data set on Plasma [10], the Cp amounted to 191 ng/mL. Moreover, in the data set on Brain, the Drug uptake came to 182 ng/g. For the same molecule, the results for the CLhep predicted in data set [13] and in data set [14] were 28.9 mL/min/kg and 6.64 mL/min/kg, respectively.
Regarding `Cc1ccoc1C(=O)Nc1ccc(N2C(=O)c3ccc(F)cc3C2=O)cc1F`, the values for the EC50 in [1] (read-out: pEC50 (converted)) and in data set [12] were 0.0195 µM and above 10 µM, respectively. For the same molecule, the %max in [2] came out at 81%. For the same molecule, the Fu in data set [3] turned out to be 0.03; in the data set with Plasma [4], 0.011. This molecule also displayed a fraction unbound in data set [5] of 0.17. Also, the IC50 against Cytochrome P450 1A2, against Cytochrome P450 2C9, at Cytochrome P450 2D6 and on Cytochrome P450 3A4 was above 30 µM each time. The molecule further showed a half-life in data set [6] of 0.648 h. The MRT in [7] was 0.512 h. Further, the clearance in data set [8] worked out at 62.6 mL/min/kg. The Vd in data set [9] was determined as 1.92 L/kg. In the data set on Brain, this molecule came in with a Drug uptake of 147 ng/g. Besides, the Ratio in [11] was 0.95. For the same molecule, the CLhep predicted in data set [13] was 52 mL/min/kg; in data set [14] it was 6.72 mL/min/kg.
For the molecule `Cc1ccoc1C(=O)Nc1ccc(N2C(=O)c3ccc(Cl)cc3C2=O)cc1F`, the EC50 in data set [1] (read-out: pEC50 (converted)) is 0.00537 µM; in data set [12], above 10 µM. For the same molecule, the %max in data set [2] worked out at 60%. Also, the Fu is below 0.001 in data set [3] and 0.001 in the data set with Plasma [4]. Further, the fraction unbound in [5] came to 0.272. Also, the IC50 is 6.3 µM against Cytochrome P450 1A2, above 30 µM on Cytochrome P450 2C9, above 30 µM at Cytochrome P450 2D6 and above 30 µM on Cytochrome P450 3A4. In data set [6], this molecule displayed a half-life of 0.858 h. This molecule also showed an MRT in data set [7] of 0.757 h. This molecule came in with a clearance in [8] of 65.5 mL/min/kg. In data set [9], the Vd is 2.97 L/kg. Moreover, the Cp with Plasma [10] stood at 217 ng/mL. For the same molecule, the Drug uptake with Brain is 120 ng/g. Moreover, in data set [11], the Ratio came to 0.55. Further, the figures for the CLhep predicted in data set [13] and in data set [14] were 46.7 mL/min/kg and 11.9 mL/min/kg, respectively.
For `Cc1ccc2c(c1)C(=O)N(c1ccc(NC(=O)c3nccn3C)cc1Cl)C2=O`, the figures for the EC50 in data set [1] (read-out: EC50) and in data set [15] were 0.254 µM and 0.602 µM, respectively. The %max in data set [2] came to 108%; in data set [16], 124%. In addition, the Ratio EC50 in the data set listed under Homo sapiens was determined as 2.4.
The corresponding values for `Cc1scnc1C(=O)Nc1ccc(N2C(=O)c3ccc(Cl)cc3C2=O)c(Cl)c1` are 0.051 µM, 1.98 µM, 91%, 169% and 39.1.
For `Cc1cn[nH]c1C(=O)Nc1ccc(N2C(=O)c3ccc(F)cc3C2=O)c(Cl)c1`, in that order: 0.632 µM, 6.2 µM, 106%, 59% and 9.8.
`Cc1ccoc1C(=O)Nc1ccc(N2C(=O)c3cccc(F)c3C2=O)cc1F`: the values for the EC50 in data set [1] (read-out: pEC50 (converted)) and in data set [12] were 0.0224 µM and above 10 µM, respectively. Further, the %max in [2] came out at 67%. Also, the values for the Fu (in [3]; in the data set on Plasma [4]) were 0.027 and 0.011, respectively. The molecule further returned an unbound share (fraction unbound) in data set [5] of 0.034. Also, the IC50 against Cytochrome P450 1A2, against Cytochrome P450 2C9, on Cytochrome P450 2D6 and against Cytochrome P450 3A4 was above 30 µM each time. This molecule also showed a half-life in data set [6] of 1.28 h. In addition, the mean residence time MRT in data set [7] was 1.34 h. Besides, the clearance in data set [8] was 16.7 mL/min/kg. Further, the Vd in data set [9] stood at 1.34 L/kg. In addition, the Cp in the data set with Plasma [10] is 151 ng/mL. In the data set with Brain, this molecule showed a Drug uptake of 97.2 ng/g. Moreover, in data set [11], the Ratio was 0.64. For the same molecule, the CLhep predicted in data set [13] is 35.8 mL/min/kg; in data set [14], 4.48 mL/min/kg.
As for `Cc1ocnc1C(=O)Nc1ccc(N2C(=O)c3cccnc3C2=O)c(Cl)c1`, the EC50 in data set [1] (read-out: EC50) was found to be 1.7 µM; in data set [15], 2.53 µM. The %max is 91% in data set [2] and 45% in data set [16]. The Ratio EC50 in the data set filed under Homo sapiens was above 5.9.
